Reference: ChEMBL document CHEMBL2146382, “Cytotoxic and antineoplastic activity of timosaponin A-III for human colon cancer cells” (J Nat Prod, 2011)
pIC50: −log10 of the molar value. Activity calls are given as the source filed them. The rule behind the calls is not given here.

Legend:
HCT-15 [1] = assay: Cell cycle arrest in human HCT15 cells assessed as accumulation at sub-G1 phase at 20 uM after 24 hrs using propidium-iodide staining by flow-cytometry (reference value: 6.5 %); assay type: functional
HCT-15 [2] = assay: Cell cycle arrest in human HCT15 cells assessed as accumulation at S phase at 20 uM after 24 hrs using propidium-iodide staining by flow-cytometry (reference value: 34.1 %); assay type: functional
HCT-15 [3] = assay: Antineoplastic activity against human HCT15 cells xenografted in nude BALB/c mouse assessed as inhibition of Ki-67 expression at 2 mg/kg, ip 3 times a week for 4 weeks by immunohistochemical analysis; assay type: functional, organism-based; parameters: dose 2 mg/kg
Procedure, shortened: (§1)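 HCT-15 cells (2 × 10^6 in 200 μL medium) implanted subcutaneously in flanks of BALB/c-nu (nu/nu) mice; dosing began at ca. 80 mm3 tumours; groups of five, randomized. 2 or 5 mg/kg given ip three times weekly in ethanol–cremophor–H2O (0.5:0.5:99), vehicle controls; caliper volume (3.14·L·W·H/6) three times weekly for 30 days; Ki-67 immunohistochemistry on tumour sections (1:250, 4 °C overnight, DAB, hematoxylin counterstain).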

HCT-15 [4] = assay: Cell cycle arrest at G0/G1 phase in human HCT15 cells assessed as decrease in c-Myc expression at 5 to 20 uM after 24 hrs by Western blot analysis; assay type: functional, cell-based
Procedure, shortened: (§2)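 HCT-15 cells in RPMI/10% FBS exposed to test compound at various concentrations; lysates quantified by BCA, 30–50 μg protein run on 10% SDS-PAGE, transferred to PVDF, blocked 1 h in 5% milk/PBST, primary antibodies overnight at 4 °C, HRP anti-mouse IgG 1:1500 for 3 h at room temperature, ECL detection.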

HCT-15 [5] = assay: Cell cycle arrest at G2/M phase in human HCT15 cells assessed as cyclin A down regulation at 5 to 20 uM after 12 to 24 hrs by Western blot analysis; assay type: functional, cell-based; procedure, shortened: as §2
HCT-15 [6] = assay: Cell cycle arrest at […] phase in human HCT15 cells assessed as cyclin A down regulation at 5 to 20 uM after 12 to 24 hrs by Western blot analysis; assay type: functional, cell-based; procedure, shortened: as §2
HCT-15 [7] = assay: Cell cycle arrest at […] phase in human HCT15 cells assessed as CDK4 down regulation at 5 to 20 uM after 12 to 24 hrs by Western blot analysis; assay type: functional, cell-based; procedure, shortened: as §2
HCT-15 [8] = assay: Induction of apoptosis in human HCT15 cells assessed as suppression of procaspase-9 expression at 5 to 20 uM after 12 to 24 hrs by Western blot analysis; assay type: functional, cell-based
Procedure, shortened: (§3)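 HCT-15 cells (RPMI, 10% heat-inactivated FBS, antibiotics-antimycotics, 37 C, 5% CO2) exposed to compound. Cells lysed, protein measured by BCA, 30-50 μg per lane resolved on 10% SDS-PAGE and electroblotted to PVDF. Membranes blocked 1 h in 5% nonfat milk/PBST, probed with primary antibodies overnight at 4 C, then HRP anti-mouse IgG 1:1500 for 3 h at room temperature. Detection by ECL; β-actin antibody available.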

HCT-15 [9] = assay: Induction of apoptosis in human HCT15 cells assessed as increase in caspase-9 expression at 5 to 20 uM by Western blot analysis; assay type: functional, cell-based; procedure, shortened: as §3
HCT-15 [10] = assay: Induction of apoptosis in human HCT15 cells assessed as increase in caspase-3 expression at 5 to 20 uM by Western blot analysis; assay type: functional, cell-based; procedure, shortened: as §2
HCT-15 [11] = assay: Induction of apoptosis in human HCT15 cells assessed as increase in caspase-3 expression after 12 to 24 hrs by Western blot analysis; assay type: functional, cell-based; procedure, shortened: as §2
HCT-15 [12] = assay: Induction of apoptosis in human HCT15 cells assessed as PARP cleavage at 20 uM after 12 to 24 hrs by Western blot analysis; assay type: functional, cell-based; procedure, shortened: as §2
HCT-15 [13] = assay: Induction of apoptosis in human HCT15 cells assessed as suppression of Bcl2 expression at 5 to 20 uM after 24 hrs by Western blot analysis; assay type: functional, cell-based; procedure, shortened: as §3
HCT-15 [14] = assay: Induction of apoptosis in human HCT15 cells assessed as suppression of Bcl-xL expression at 5 to 20 uM after 24 hrs by Western blot analysis; assay type: functional, cell-based; procedure, shortened: as §3
HCT-15 [15] = assay: Cell cycle arrest in human HCT15 cells assessed as increase in cyclin D1 expression up to 10 uM after 12 to 24 hrs by Western blot analysis; assay type: functional, cell-based; procedure, shortened: as §2
HCT-15 [16] = assay: Cell cycle arrest in human HCT15 cells up to 10 uM after 12 hrs by propidium-iodide staining by flow-cytometry; assay type: functional, cell-based
HCT-15 [17] = assay: Cytotoxicity against human HCT15 cells assessed as morphological changes with distinct rounded shapes and detachment after 12 to 24 hrs by phase-contrast microscopy; assay type: functional, cell-based
Procedure, shortened: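 HCT-15 cells treated with 0–20 μM for 12 and 24 h, vehicle-treated controls; morphology examined and photographed under phase-contrast microscope.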

HCT-15 [18] = assay: Cell cycle arrest in human HCT15 cells assessed as accumulation at G0/G1 phase at 5 uM after 12 hrs using propidium-iodide staining by flow-cytometry (reference value: 44.4 %); assay type: functional
HCT-15 [19] = assay: Cell cycle arrest in human HCT15 cells assessed as accumulation at S phase at 5 uM after 12 hrs using propidium-iodide staining by flow-cytometry (reference value: 34.7 %); assay type: functional
HCT-15 [20] = assay: Cell cycle arrest in human HCT15 cells assessed as accumulation at G0/G1 phase at 20 uM after 12 hrs using propidium-iodide staining by flow-cytometry (reference value: 44.4 %); assay type: functional
HCT-15 [21] = assay: Cell cycle arrest in human HCT15 cells assessed as accumulation at S phase at 20 uM after 12 hrs using propidium-iodide staining by flow-cytometry (reference value: 34.7 %); assay type: functional
HCT-15 [22] = assay: Cell cycle arrest in human HCT15 cells assessed as accumulation at G0/G1 phase at 5 uM after 24 hrs using propidium-iodide staining by flow-cytometry (reference value: 37.0 %); assay type: functional
HCT-15 [23] = assay: Cell cycle arrest in human HCT15 cells assessed as accumulation at S phase at 5 uM after 24 hrs using propidium-iodide staining by flow-cytometry (reference value: 34.1 %); assay type: functional
HCT-15 [24] = assay: Cell cycle arrest in human HCT15 cells assessed as accumulation at G2/M phase at 5 uM after 24 hrs using propidium-iodide staining by flow-cytometry (reference value: 22.4 %); assay type: functional
HCT-15 [25] = assay: Cell cycle arrest in human HCT15 cells assessed as accumulation at sub-G1 phase at 10 uM after 24 hrs using propidium-iodide staining by flow-cytometry (reference value: 6.5 %); assay type: functional
HCT-15 [26] = assay: Cell cycle arrest in human HCT15 cells assessed as accumulation at G2/M phase at 10 uM after 24 hrs using propidium-iodide staining by flow-cytometry (reference value: 22.4 %); assay type: functional
HCT-15 [27] = assay: Antineoplastic activity against human HCT15 cells xenografted in nude BALB/c mouse assessed as tumor growth inhibition at 2 to 5 mg/kg, ip 3 times a week for 4 weeks; assay type: functional, organism-based; procedure, shortened: as §1
HCT-15 [28] = assay: Cytotoxicity against human HCT15 cells after 3 days; assay type: functional, cell-based; details: HCT-15, 72 h
Procedure, shortened: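 SRB assay: cells at 5 × 10^4 cells/mL were exposed to a concentration series for 3 days, fixed with 10% TCA and stained with sulforhodamine B. Survival was expressed as % of solvent-treated control and IC50 taken by nonlinear regression of % survival versus concentration. Media held 10% heat-inactivated FBS plus antibiotics: RPMI (HCT-15, HCT 116, HT-29), RPMI with 25 mM HEPES (SW480, SW620), DMEM (MRC-5, Hs68). Cultures were kept at 37 C, 5% CO2.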

Q: For `C[C@H]1CC[C@@]2(OC1)O[C@H]1C[C@H]3[C@@H]4CC[C@@H]5C[C@@H](O[C@@H]6O[C@H](CO)[C@H](O)[C@H](O)[C@H]6O[C@@H]6O[C@H](CO)[C@@H](O)[C@H](O)[C@H]6O)CC[C@]5(C)[C@H]4CC[C@]3(C)[C@H]1[C@@H]2C` [TIMOSAPONIN AIII], which Activity (HCT-15 [1]) is on record?
A: 39.7%

Q: And the Activity (HCT-15 [2])?
A: 17%

Q: What about the Activity (HCT-15 [3]) of the same compound?
A: Active

Q: And the Activity (HCT-15 [4])?
A: Active

Q: What about the Activity (HCT-15 [5]) of the same compound?
A: Active

Q: What about the Activity (HCT-15 [6]) of the same compound?
A: Active

Q: What about the Activity (HCT-15 [7]) of the same compound?
A: Active

Q: And the Activity (HCT-15 [8])?
A: Active

Q: What about the Activity (HCT-15 [9]) of the same compound?
A: Active

Q: And the Activity (HCT-15 [10])?
A: Active

Q: And the Activity (HCT-15 [11])?
A: Active

Q: And the Activity (HCT-15 [12])?
A: Active

Q: What about the Activity (HCT-15 [13]) of the same compound?
A: Active

Q: And the Activity (HCT-15 [14])?
A: Active

Q: What about the Activity (HCT-15 [15]) of the same compound?
A: Active

Q: What about the Activity (HCT-15 [16]) of the same compound?
A: Active

Q: What about the Activity (HCT-15 [17]) of the same compound?
A: Dose-dependent effect

Q: And the Activity (HCT-15 [18])?
A: 52.2%

Q: What about the Activity (HCT-15 [19]) of the same compound?
A: 22.5%

Q: What about the Activity (HCT-15 [20]) of the same compound?
A: 12.2%

Q: And the Activity (HCT-15 [21])?
A: 4.2%

Q: And the Activity (HCT-15 [22])?
A: 36.4%

Q: And the Activity (HCT-15 [23])?
A: 37%

Q: What about the Activity (HCT-15 [24]) of the same compound?
A: 19.4%

Q: What about the Activity (HCT-15 [25]) of the same compound?
A: 6.4%

Q: What about the Activity (HCT-15 [26]) of the same compound?
A: 30.4%

Q: What about the TGI (HCT-15 [27]) of the same compound?
A: Active

Q: And the pIC50 (HCT-15 [28])?
A: 5.21
